Data set [1] has as its target T1, Cytochrome P450 3A4 (Homo sapiens, UniProt P08684). As to the kind of experiment: Inhibition of human CYP3A4 at >60 uM. The format is ADME.
The subject of data set [2] is Liver. As to the kind of experiment: Half life in mouse liver microsomes assessed as formation of oxidation product and glucuronide conjugate. Type of data set: ADME, Microsome. In short, it runs like this: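 Mouse liver microsomes run under combined phase I oxidation and phase II glucuronide conjugation; half-life reported in minutes.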
The target of data set [3] is T2, Cytochrome P450 2C9 (Homo sapiens, UniProt P11712). As to the kind of experiment: Inhibition of human CYP2C9. The format is ADME.
For data set [4], the target named is Cytochrome P450 2D6 (Homo sapiens, UniProt P10635). As to the kind of experiment: Inhibition of human CYP2D6. The format is ADME.
Data set [5] can be described thus: Oral bioavailability in mouse at 10 mg/kg. The following applies: in vivo. Type of data set: ADME, organism-based.
For data set [6], the target named is T3, Cytochrome P450 2C19 (Homo sapiens, UniProt P33261). As to the kind of experiment: Inhibition of human CYP2C19 at >60 uM. The format is ADME.
For data set [7], the target named is T4, Nitric oxide synthase 3 (Homo sapiens, UniProt P29474).
T4 sequence (P29474 whole entry): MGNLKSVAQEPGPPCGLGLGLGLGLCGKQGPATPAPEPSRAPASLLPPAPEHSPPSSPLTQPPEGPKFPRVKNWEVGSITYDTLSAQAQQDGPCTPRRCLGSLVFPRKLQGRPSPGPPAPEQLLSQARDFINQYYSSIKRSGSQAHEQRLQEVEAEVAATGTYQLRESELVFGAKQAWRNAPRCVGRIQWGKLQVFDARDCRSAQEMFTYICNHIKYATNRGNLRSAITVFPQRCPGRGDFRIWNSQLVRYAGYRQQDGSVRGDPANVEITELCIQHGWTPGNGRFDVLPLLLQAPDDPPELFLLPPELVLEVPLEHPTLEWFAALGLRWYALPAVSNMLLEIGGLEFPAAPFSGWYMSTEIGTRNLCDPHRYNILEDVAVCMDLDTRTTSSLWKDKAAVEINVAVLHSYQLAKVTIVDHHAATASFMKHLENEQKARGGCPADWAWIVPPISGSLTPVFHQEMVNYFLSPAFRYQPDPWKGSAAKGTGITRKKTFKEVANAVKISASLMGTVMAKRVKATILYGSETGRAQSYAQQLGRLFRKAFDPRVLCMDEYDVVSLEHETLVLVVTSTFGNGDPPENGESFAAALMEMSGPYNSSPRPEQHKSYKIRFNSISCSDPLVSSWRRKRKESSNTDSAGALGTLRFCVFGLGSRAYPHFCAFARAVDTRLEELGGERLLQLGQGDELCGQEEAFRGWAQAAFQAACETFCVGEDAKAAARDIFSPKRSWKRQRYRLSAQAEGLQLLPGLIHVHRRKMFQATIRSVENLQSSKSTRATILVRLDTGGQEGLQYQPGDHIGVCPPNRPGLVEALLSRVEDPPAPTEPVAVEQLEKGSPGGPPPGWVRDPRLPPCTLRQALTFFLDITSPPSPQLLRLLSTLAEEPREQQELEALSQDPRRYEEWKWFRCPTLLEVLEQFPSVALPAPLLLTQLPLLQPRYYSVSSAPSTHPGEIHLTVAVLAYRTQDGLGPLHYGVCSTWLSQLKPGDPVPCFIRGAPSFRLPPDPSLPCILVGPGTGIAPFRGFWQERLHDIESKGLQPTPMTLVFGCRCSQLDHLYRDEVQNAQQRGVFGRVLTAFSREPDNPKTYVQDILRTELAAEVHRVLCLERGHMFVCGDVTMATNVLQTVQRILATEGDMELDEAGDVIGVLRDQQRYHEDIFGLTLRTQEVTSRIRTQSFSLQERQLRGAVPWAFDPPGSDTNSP
As to the kind of experiment: Inhibition of human eNOS expressed in HEK293 cells assessed as inhibition A23187 induced nitric oxide production incubated for 24 hrs measured after 18 hrs of […] challenge using 2,3-diaminonaphthalene by fluorescence assay. Type of data set: cell-based. The gist of the method:
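HEK293 cells transfected for 4 h at 37 °C with human nNOS (10 μg) or human eNOS (15 μg) plasmid (Fugene 6, 3:1). Cells replated at 5e5 cells/mL and dosed with compound at once; SEITU (100 μM final) as positive control. After 24 h, cells activated with A23187 (83 nM final) for eNOS or ionomycin (30 μM final) for nNOS. NO read 18 h later as nitrite-DAN fluorescence.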

For data set [8], the target named is T5, Voltage-gated inwardly rectifying potassium channel KCNH2 (Homo sapiens, UniProt Q12809). As to the kind of experiment: Inhibition of human ERG at >30 uM by patch clamp assay. On the technique in general: Patch clamp records ionic current or voltage across a cell membrane.
The nature of data set [9]: Cmax in mouse 10 mg/kg, po. Type of data set: ADME, organism-based. Details: dose 10 mg/kg, route oral. Particulars: in vivo.
Data set [10] has as its target T5, Voltage-gated inwardly rectifying potassium channel KCNH2. As to the kind of experiment: Inhibition of human ERG by patch clamp assay.
For data set [11], the target named is T2, Cytochrome P450 2C9. As to the kind of experiment: Inhibition of human CYP2C9 at >60 uM. Type of data set: ADME.
Data set [12] deals with T3, Cytochrome P450 2C19. As to the kind of experiment: Inhibition of human CYP2C19 at >38 uM. The format is ADME.
Data set [13] has as its target T1, Cytochrome P450 3A4. As to the kind of experiment: Inhibition of human CYP3A4 at >100 uM. Type of data set: ADME.
Data set [14] relates to Mus musculus. As to the kind of experiment: Antinociceptive activity against formalin-induced pain in mouse assessed as attenuation of nocifensive phase 2 behaviors during phase 2 (25 to 45 mins post formalin injection) administered via oral gavage 30 mins before to formalin challenge. Type of data set: functional. In short, it runs like this:
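Mice were given compound by oral gavage in PEG/Tween 80/PVP + CMC vehicle 30 min before 20 μL of 5% formalin was injected into the left hind paw. Paw flinching, licking and biting were timed in 5 min bins by a single observer. Read-out was time in nociceptive behaviour at 25-45 min. Mean ± SE, n = 5-6, one-way ANOVA with post hoc tests.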

For data set [15], the system named is Mus musculus. As to the kind of experiment: Neurotoxicity in C57Bl/6j mouse assessed as inability to maintain equilibrium on rotarod up to 1000 mg/kg, po determined 1 to 3 hrs postdose by rotarod test. Type of data set: toxicity, organism-based. Details: dose 1000 mg/kg, route oral. The following applies: in vivo. In short, it runs like this:
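Male C57Bl/6j mice were acclimated to the rotarod at 4 rpm, then given two training sessions on an accelerating rod (4-40 rpm over 300 s). Only mice with latencies >60 s were kept. After oral dosing, latency to fall from the accelerating rod was recorded at 1, 2 and 3 h.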
In general terms: The rotarod test checks motor coordination on a turning rod.

Data set [16] deals with Brain. As to the kind of experiment: Drug uptake in rat brain by microdialysis relative to compound plasma level. The format is ADME, tissue-based. The following applies: in vivo.
The target in data set [17] is T6, Nitric oxide synthase 3 (Homo sapiens) (UniProt P29474).
T6 sequence (whole entry): T4 sequence (P29474 whole entry)
As to the kind of experiment: Inhibition of human eNOS expressed in HEK293 cells assessed as inhibition A23187 induced nitric oxide production at 100 uM incubated for 24 hrs measured after 18 hrs of […] challenge using 2,3-diaminonaphthalene by fluorescence assay. The format is cell-based.

Data set [18] deals with Mus musculus. As to the kind of experiment: Inhibition of LPS-induced iNOS activation in BALB/c mouse assessed as plasma nitrate levels at 30 mg/kg administered via oral gavage before LPS challenge measured after 6 to 8 hrs using 2,3-diaminonaphthalene by fluorescence assay relative to control. The format is functional. In short, it runs like this: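 Male BALB/c mice dosed by oral gavage (90% PEG/5% Tween 80/5% PVP + 0.5% w/v CMC) immediately before LPS (10 mg/kg ip in 0.9% NaCl). Mice killed at 6 h. EDTA plasma analysed for nitrate and drug levels; nitrite measured by DAN fluorescence.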

The species entered for data set [19] is Homo sapiens. As to the kind of experiment: Ratio of IC50 for human eNOS to EC50 for human iNOS.
The species named for data set [20] is Homo sapiens. As to the kind of experiment: Ratio of IC50 for human nNOS to EC50 for human iNOS.

pEC50: −log10 of the molar value. Bounds are passed on as bounds.

We go through five compounds from ChEMBL document CHEMBL1800057, “Discovery of dual inducible/neuronal nitric oxide synthase (iNOS/nNOS) inhibitor development candidate 4-((2-cyclobutyl-1H-imidazo[4,5-b]pyrazin-1-yl)methyl)-7,8-difluoroquinolin-2(1H)-one (KD7332) part 2: identification of a novel, potent, and selective series of benzimidazole-quinolinone …” (J Med Chem, 2010).

T2 sequence (P11712 whole entry): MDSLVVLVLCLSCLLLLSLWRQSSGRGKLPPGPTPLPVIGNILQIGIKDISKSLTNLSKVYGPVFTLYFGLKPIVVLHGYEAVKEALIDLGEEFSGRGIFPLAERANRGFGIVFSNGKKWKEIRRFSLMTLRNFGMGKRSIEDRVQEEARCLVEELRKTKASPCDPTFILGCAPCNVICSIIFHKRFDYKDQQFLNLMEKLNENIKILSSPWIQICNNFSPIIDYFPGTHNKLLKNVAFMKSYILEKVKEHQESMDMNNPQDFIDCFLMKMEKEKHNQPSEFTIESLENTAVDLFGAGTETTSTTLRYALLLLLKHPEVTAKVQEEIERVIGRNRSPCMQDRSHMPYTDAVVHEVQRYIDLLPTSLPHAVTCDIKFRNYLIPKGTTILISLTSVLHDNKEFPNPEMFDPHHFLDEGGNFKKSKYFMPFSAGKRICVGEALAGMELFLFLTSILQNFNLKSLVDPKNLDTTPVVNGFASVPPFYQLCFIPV
Sequence of Cytochrome P450 2D6 (P10635 whole entry): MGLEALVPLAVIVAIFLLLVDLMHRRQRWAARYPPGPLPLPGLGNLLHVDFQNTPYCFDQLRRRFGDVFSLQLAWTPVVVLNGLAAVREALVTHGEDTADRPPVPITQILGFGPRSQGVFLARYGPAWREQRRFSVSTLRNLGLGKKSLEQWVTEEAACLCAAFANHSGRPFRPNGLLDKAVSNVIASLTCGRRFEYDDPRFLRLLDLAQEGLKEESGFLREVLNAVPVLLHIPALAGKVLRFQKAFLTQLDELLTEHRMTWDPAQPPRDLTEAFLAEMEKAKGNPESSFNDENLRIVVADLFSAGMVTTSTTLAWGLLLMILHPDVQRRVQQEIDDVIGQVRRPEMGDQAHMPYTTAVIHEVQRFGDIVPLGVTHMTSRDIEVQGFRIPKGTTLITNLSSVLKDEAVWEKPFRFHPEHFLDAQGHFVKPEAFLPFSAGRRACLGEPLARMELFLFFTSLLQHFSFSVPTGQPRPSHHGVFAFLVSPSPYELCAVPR
T1 sequence (P08684 whole entry): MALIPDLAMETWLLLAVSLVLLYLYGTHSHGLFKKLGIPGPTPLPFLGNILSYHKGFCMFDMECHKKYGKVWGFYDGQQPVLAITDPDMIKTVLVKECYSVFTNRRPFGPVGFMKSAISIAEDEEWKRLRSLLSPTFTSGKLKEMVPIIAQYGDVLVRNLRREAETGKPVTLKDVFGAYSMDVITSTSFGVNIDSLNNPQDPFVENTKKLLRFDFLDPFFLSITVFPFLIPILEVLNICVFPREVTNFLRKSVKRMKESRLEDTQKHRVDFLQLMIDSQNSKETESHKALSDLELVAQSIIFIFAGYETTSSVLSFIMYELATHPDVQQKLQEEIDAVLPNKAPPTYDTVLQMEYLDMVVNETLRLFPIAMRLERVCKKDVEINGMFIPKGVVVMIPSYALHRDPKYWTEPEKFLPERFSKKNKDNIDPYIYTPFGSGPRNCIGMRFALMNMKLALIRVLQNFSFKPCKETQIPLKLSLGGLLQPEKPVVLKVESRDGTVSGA
T5 sequence (Q12809 whole entry): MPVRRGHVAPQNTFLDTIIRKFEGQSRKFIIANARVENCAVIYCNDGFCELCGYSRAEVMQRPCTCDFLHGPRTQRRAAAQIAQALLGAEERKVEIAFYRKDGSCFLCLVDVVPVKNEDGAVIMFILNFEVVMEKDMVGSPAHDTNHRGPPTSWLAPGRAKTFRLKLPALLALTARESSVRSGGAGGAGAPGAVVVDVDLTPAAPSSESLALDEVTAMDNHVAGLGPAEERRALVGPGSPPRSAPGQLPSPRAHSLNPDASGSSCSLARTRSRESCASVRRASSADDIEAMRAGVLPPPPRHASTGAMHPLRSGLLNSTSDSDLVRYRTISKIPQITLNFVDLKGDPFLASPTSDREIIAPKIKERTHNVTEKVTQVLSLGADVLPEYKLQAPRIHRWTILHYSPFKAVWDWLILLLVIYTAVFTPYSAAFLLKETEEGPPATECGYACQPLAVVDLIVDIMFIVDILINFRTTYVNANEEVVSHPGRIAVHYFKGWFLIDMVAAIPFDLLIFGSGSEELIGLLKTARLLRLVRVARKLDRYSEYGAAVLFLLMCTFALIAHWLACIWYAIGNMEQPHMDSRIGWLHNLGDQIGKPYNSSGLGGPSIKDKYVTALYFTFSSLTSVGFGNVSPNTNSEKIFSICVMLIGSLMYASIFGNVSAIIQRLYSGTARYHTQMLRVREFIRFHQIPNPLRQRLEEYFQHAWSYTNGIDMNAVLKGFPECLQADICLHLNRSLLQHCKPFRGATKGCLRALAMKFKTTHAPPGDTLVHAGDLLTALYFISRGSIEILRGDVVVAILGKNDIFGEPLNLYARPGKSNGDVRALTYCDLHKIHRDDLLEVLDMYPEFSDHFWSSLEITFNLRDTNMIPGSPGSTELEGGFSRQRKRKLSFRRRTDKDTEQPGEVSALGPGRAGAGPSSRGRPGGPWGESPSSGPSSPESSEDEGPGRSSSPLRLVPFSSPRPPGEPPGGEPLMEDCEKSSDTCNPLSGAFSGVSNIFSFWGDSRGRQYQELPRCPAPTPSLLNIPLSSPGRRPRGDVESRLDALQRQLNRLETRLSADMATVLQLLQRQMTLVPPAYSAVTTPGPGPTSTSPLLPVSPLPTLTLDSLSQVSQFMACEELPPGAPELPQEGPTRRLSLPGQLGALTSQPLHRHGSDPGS
T3 sequence (P33261 whole entry): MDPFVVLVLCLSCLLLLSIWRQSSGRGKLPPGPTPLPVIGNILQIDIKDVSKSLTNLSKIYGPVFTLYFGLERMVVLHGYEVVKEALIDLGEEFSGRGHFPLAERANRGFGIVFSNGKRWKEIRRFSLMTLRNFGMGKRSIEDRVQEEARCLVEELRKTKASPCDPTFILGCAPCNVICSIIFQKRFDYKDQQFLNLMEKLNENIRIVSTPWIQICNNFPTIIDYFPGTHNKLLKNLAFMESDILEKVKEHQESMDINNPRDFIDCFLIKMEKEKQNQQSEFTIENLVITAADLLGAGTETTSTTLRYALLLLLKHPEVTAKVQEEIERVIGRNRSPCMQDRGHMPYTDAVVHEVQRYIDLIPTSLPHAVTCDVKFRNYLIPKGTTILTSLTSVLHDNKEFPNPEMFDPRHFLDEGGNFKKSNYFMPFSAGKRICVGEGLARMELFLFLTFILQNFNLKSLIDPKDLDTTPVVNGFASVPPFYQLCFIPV

For the compound `CC(C)Cc1nc2nccnc2n1Cc1cc(=O)[nH]c2c(F)c(F)ccc12`, the “inhibition (INH)” value in data set [1], in [6] and in data set [8] was less than 50% throughout. Further, in data set [2], the t1/2 turned out to be 47 min. Besides, the pEC50 (as a rule, the negative decadic logarithm of the EC50, by convention in mol/L) in data set [3] is 4.54; in [4], less than 4.00; in data set [7], 4.41; in data set [10] it was less than 4.52. The bioavailability – broadly, dose-corrected exposure relative to a reference, in per cent – in [5] was 39%. In addition, in data set [9], the Cmax (in general, the highest concentration seen after dosing) is 3700 ng/mL.
For `O=c1cc(Cn2c(C3CCC3)nc3nccnc32)c2cccc(F)c2[nH]1`, the “inhibition (INH)” value in data set [1], in data set [6] and in [11] was less than 50% in each case. Further, the t1/2 in [2] is on record as more than 120 min. Besides, the pEC50 in data set [3] was less than 4.22; in [4], less than 4.00; in data set [7] it was 4.59. The compound further returned a bioavailability in data set [5] of 91%. Further, the highest level in data set [9] (Cmax) was 15000 ng/mL.
Regarding `O=c1cc(Cn2c(C3CCC3)nc3nccnc32)c2ccc(F)c(F)c2[nH]1`, in [2], the t1/2 is on record as more than 120 min. The pEC50 in [3] was less than 4.22; in data set [4], less than 4.00; in [7] it was 4.78; in data set [10], less than 4.52. Also, the “inhibition (INH)” value in data set [12], in data set [13], in [11] and in data set [8] was less than 50% each time. The compound also registered a bioavailability in data set [5] of 62%. Further, the ED50 (as a rule, the dose that gives a 50% effect, or the effect in half of the subjects) in data set [14] was 13 mg/kg. Further, the Activity result in data set [15] is given as “Non-toxic”. Further, the Drug uptake in data set [16] worked out at 2%.
For the compound `O=c1cc(Cn2c(C3CC(F)(F)C3)nc3nccnc32)c2cccc(F)c2[nH]1`, in data set [2], the t1/2 was more than 120 min. Also, the pEC50 in [3] is 4.66; in data set [4], less than 4.00; in [7], less than 4.00. In addition, in data set [5], the bioavailability stood at 55%.
`CC(C)Cc1nc2ccccc2n1Cc1cc(=O)[nH]c2c(F)c(F)ccc12`: the inhibition (commonly the relative decrease from the control value, in per cent) in [17] is less than 50%. In addition, the t1/2 in data set [2] was 110 min. For the same compound, the inhibition in vivo (in general, the relative decrease from the control value, in per cent) at 30 mg/kg in data set [18] worked out at 85%. The compound also returned a bioavailability in [5] of 81%. Moreover, the Ratio EC50 is more than 263 in data set [19] and 1.8 in data set [20]. Also, in data set [7], the pEC50 was less than 4.00.
